Like-named read-outs stand apart in the source and are kept apart here.
Assays:
CYP3A4 [1] = settings: cited from earlier work
CYP3A4 [2] = settings: cited from earlier work; remark: listed apart in the source
[3] = test system: proinflammatory cytokines (IL-6, TNF-α, IL-1β, TGF-β); assay: Plasma proinflammatory cytokines during treatment; assay type: in vivo, human
Method in brief: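 Plasma was taken at Day 1 predose and on treatment Days 7 and 14. IL-6, TNF-α, IL-1β and TGF-β were quantified by Luminex multiplex bead assay, with a magnetic cytokine panel for IL-1β and IL-6. Values were summarised by study day as medians and interquartile ranges, with change from baseline. Comparisons used Wilcoxon tests.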

Safety and tolerability = assay type: in vivo, human; settings: for tolerability: 150 mg once daily for 14 days, regardless of HI
Method in brief: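 Adverse events were monitored continuously and graded with the Division of AIDS toxicity scale. Hematology, clinical chemistry, urinalysis and 12-lead ECG were done at screening, baseline (Day –1), Day 14 and Day 28, with hematology and chemistry also at Day 7. Physical exams ran through follow-up (Day 28, or Day 35 for hepatic impairment). Data were summarised descriptively without formal statistical testing.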

CCR2 = CCR2 (Homo sapiens, UniProt P41597); assay: CCR2 antagonist activity: plasma CCR2 ligand; assay type: in vivo; settings: across all groups, P < 0.05
Sequence of CCR2 (P41597 whole entry): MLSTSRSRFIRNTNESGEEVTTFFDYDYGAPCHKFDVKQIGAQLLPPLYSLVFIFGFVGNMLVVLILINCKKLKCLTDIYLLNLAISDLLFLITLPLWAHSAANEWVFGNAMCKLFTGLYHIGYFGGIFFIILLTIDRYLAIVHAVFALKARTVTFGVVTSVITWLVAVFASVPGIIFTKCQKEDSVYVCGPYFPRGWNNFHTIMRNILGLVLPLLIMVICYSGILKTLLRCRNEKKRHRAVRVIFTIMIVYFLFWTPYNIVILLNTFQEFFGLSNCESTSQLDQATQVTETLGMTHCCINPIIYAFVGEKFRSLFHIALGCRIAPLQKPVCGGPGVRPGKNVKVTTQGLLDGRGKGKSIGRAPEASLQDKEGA
Method in brief: (§1)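 Adults with mild or moderate hepatic impairment and matched controls with normal hepatic function were given an oral 150 mg tablet of the test compound over 14 days. Plasma was sampled on Day 1 (predose), Day 7 and Day 14. CCL2, CCL3 and CCL4 were measured by Luminex multiplex and CCL5 by ELISA. Medians, IQR and change from baseline were reported, with Wilcoxon tests.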

[4] = cited from earlier work
[5] = cited from earlier work; remark: listed apart in the source
CYP2C8 = settings: cited from earlier work
P-glycoprotein = settings: cited from earlier work
CCR5 = CCR5 (Homo sapiens, UniProt P51681); assay: CCR5 antagonist activity: plasma CCR5 ligand; assay type: in vivo; settings: for CCL4 median fold-change: P < 0.05
Sequence of CCR5 (P51681 whole entry): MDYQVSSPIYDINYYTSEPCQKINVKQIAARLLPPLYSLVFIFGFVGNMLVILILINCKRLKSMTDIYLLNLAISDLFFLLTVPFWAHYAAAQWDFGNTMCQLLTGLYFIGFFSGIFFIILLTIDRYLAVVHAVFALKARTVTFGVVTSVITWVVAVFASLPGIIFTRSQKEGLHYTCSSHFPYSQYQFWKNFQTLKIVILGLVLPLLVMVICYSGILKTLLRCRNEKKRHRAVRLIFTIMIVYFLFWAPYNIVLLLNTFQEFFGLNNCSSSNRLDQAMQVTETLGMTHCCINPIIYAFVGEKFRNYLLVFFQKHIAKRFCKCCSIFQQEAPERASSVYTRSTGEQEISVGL
Method in brief: as §1

[6] = assay type: in vivo, human; settings: for CL/F / AUC / AUC(0-inf) / Cmax / concentration at 14 day / Tmax / Vd/F / half-life: geometric mean (SD); for AUC / AUC(0-inf) / Cmax / concentration at 14 day / Tmax / Vd/F / half-life: human, plasma, oral; for AUC: AUC0–τ; for AUC(0-inf): AUC0–∞; for concentration at 14 day: Cmin; for Vd/F: Vz/F; for time to steady-state conditions: predose samples
Method in brief: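 Plasma sampled on Days 1 and 14 predose and 0.5–24 h postdose, plus predose on Days 3, 5, 7, 10, 13, 16. Blood kept on ice, spun 2,000g 15 min at 5°C within 45 min, and plasma stored at –70°C. Extraction was by protein precipitation with internal standard. Parameters came from noncompartmental analysis. ANOVA on ln-transformed Cmax, Cmin and AUC0–τ gave geometric mean ratios with 90% CIs versus matched controls.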

[7] = cited from earlier work; remark: listed apart in the source
[8] = matched controls (mild) (N = 7)
[9] = matched controls (moderate) (N = 8)
[10] = mild hepatic impairment (N = 8)
[11] = moderate hepatic impairment (N = 8)
[12] = Day 14, mild hepatic impairment
[13] = Day 14, moderate hepatic impairment
[14] = 150 mg, Day 14, 150 mg once daily, matched controls (mild)
[15] = 150 mg, Day 14, 150 mg once daily, matched controls (moderate)
[16] = 150 mg, Day 14, 150 mg once daily, mild hepatic impairment
[17] = 150 mg, Day 14, 150 mg once daily, moderate hepatic impairment

- CCL2 median fold-change (CCR2; Day 7 vs Day 1 (predose)): 4.4–5.5
- CCL2 median fold-change (CCR2; Day 14 vs Day 1 (predose)): 4.8–6.0
- CCL4 median fold-change (CCR5; after 7 days of treatment vs Day 1 (predose)): 1.8–2.3
- CCL4 median fold-change (CCR5; after 14 days of treatment vs Day 1 (predose)): 1.6–2.5
- CCL3 levels change during treatment (CCR5; any group): did not change significantly
- CCL5 change during treatment (CCR5; matched controls (moderate) only, Day 14 vs Day 1, P = 0.008): increased significantly
- CL/F ([6]; Day 1, 150 mg, matched controls (mild)): 22.1 L/h
- CL/F ([6]; Day 1, 150 mg, matched controls (moderate)): 31.7 L/h
- CL/F ([6]; Day 1, 150 mg, mild hepatic impairment): 27.1 L/h
- CL/F ([6]; Day 1, 150 mg, moderate hepatic impairment): 25.8 L/h
- CL/F ([6]; Day 14, 150 mg once daily, matched controls (mild)): 14.4 (1.5) L/h
- CL/F ([6]; Day 14, 150 mg once daily, matched controls (moderate)): 25.3 (2.0) L/h
- CL/F ([6]; Day 14, 150 mg once daily, mild hepatic impairment): 23.2 (1.9) L/h
- CL/F ([6]; Day 14, 150 mg once daily, moderate hepatic impairment): 16.3 (1.3) L/h
- AUC0–τ lower than matched controls [6, 12]: 38%
- Cmax lower than matched controls [6, 12]: 40%
- Cmin lower than matched controls [6, 12]: ~27%
- AUC0–τ higher than matched controls [6, 13]: 55%
- Cmax higher than matched controls [6, 13]: 29%
- Cmin higher than matched controls [6, 13]: ~97%
- AUC [6, 14]: 10400 ng·h/mL
- AUC [6, 15]: 5940 ng·h/mL
- AUC [6, 16]: 6470 ng·h/mL
- AUC [6, 17]: 9180 ng·h/mL
- AUC(0-inf) [6, 14]: 18900 ng·h/mL
- AUC(0-inf) [6, 15]: 11000 ng·h/mL
- AUC(0-inf) [6, 16]: 14600 ng·h/mL
- AUC(0-inf) [6, 17]: 26100 ng·h/mL
- Cmax [6, 14]: 759 ng/mL
- Cmax [6, 15]: 469 ng/mL
- Cmax [6, 16]: 452 ng/mL
- Cmax [6, 17]: 607 ng/mL
- concentration at 14 day [6, 14]: 248 ng/mL
- concentration at 14 day [6, 15]: 140 ng/mL
- concentration at 14 day [6, 16]: 180 ng/mL
- concentration at 14 day [6, 17]: 275 ng/mL
- Tmax [6, 14]: 5.66 h
- Tmax [6, 15]: 4.49 h
- Tmax [6, 16]: 5.34 h
- Tmax [6, 17]: 4.83 h
- Vd/F ([6]; 150 mg, Day 1, 150 mg, matched controls (mild)): 262 L
- Vd/F ([6]; 150 mg, Day 1, 150 mg, matched controls (moderate)): 370 L
- Vd/F ([6]; 150 mg, Day 1, 150 mg, mild hepatic impairment): 329 L
- Vd/F ([6]; 150 mg, Day 1, 150 mg, moderate hepatic impairment): 386 L
- Vd/F [6, 14]: 455 L
- Vd/F [6, 15]: 816 L
- Vd/F [6, 16]: 995 L
- Vd/F [6, 17]: 886 L
- half-life ([6]; 150 mg, t1/2, Day 1, 150 mg, moderate hepatic impairment): 10.4 h
- half-life ([6]; 150 mg, t1/2, Day 14, 150 mg once daily, matched controls (mild)): 22 h
- half-life ([6]; 150 mg, t1/2, Day 14, 150 mg once daily, matched controls (moderate)): 22.4 h
- half-life ([6]; 150 mg, t1/2, Day 14, 150 mg once daily, mild hepatic impairment): 29.7 h
- half-life ([6]; 150 mg, t1/2, Day 14, 150 mg once daily, moderate hepatic impairment): 37.6 h
- time to steady-state conditions ([6]; matched controls): 7 to 10 days
- time to steady-state conditions ([6]; participants with mild or moderate HI): 10 to 13 days
SMILES: CCCCOCCOc1ccc(-c2ccc3c(c2)/C=C(/C(=O)Nc2ccc([S@@+]([O-])Cc4cncn4CCC)cc2)CCCN3CC(C)C)cc1 [cenicriviroc]
- substrate of CYP3A4 (CYP3A4 [1]): substrate
- inhibition of CYP3A4 (CYP3A4 [2]): weak inhibitor
- IL-1β levels change during treatment ([3]; any group): did not change significantly
- IL-6 levels change during treatment ([3]; any group): did not change significantly
- TNF-α levels change during treatment ([3]; any group): did not change significantly
- TGF-β levels change during treatment ([3]; moderate HI group, Day 1 vs Day 14, P < 0.01): increased
- tolerability (Safety and tolerability): generally well tolerated
- tolerability (Safety and tolerability; listed as Cenicriviroc): well tolerated
- AST (treatment-emergent Grade 1 elevation) (Safety and tolerability; Day 7, one matched control (moderate), resolved upon continued dosing): 1.3 x ULN
- AST (Safety and tolerability; Day 28, another participant with moderate HI, screening 5.9 x ULN): 10.2 x ULN
- Participants with any treatment-related AEs (Safety and tolerability; [8]): 3 (42.9) N (%)
- Treatment-related AE: Dry mouth (Safety and tolerability; [8]): 2 (28.6) N (%)
- Treatment-related AE: Epigastric discomfort (Safety and tolerability; [8]): 0 (0) N (%)
- Treatment-related AE: Flatulence (Safety and tolerability; [8]): 0 (0) N (%)
- Treatment-related AE: Headache (Safety and tolerability; [8]): 1 (14.3) N (%)
- Treatment-related AEs Grade 1 (Safety and tolerability; [8]): 3 (42.9) N (%)
- Treatment-related AEs Grade 2 (Safety and tolerability; [8]): 0 (0) N (%)
- Treatment-related AEs Grade 3 (Safety and tolerability; [8]): 0 (0) N (%)
- Treatment-related AEs Grade 4 (Safety and tolerability; [8]): 0 (0) N (%)
- Participants with any treatment-related AEs (Safety and tolerability; [9]): 4 (50.0) N (%)
- Treatment-related AE: Dry mouth (Safety and tolerability; [9]): 0 (0) N (%)
- Treatment-related AE: Epigastric discomfort (Safety and tolerability; [9]): 0 (0) N (%)
- Treatment-related AE: Flatulence (Safety and tolerability; [9]): 1 (12.5) N (%)
- Treatment-related AE: Headache (Safety and tolerability; [9]): 1 (12.5) N (%)
- Treatment-related AEs Grade 1 (Safety and tolerability; [9]): 4 (50.0) N (%)
- Treatment-related AEs Grade 2 (Safety and tolerability; [9]): 0 (0) N (%)
- Treatment-related AEs Grade 3 (Safety and tolerability; [9]): 0 (0) N (%)
- Treatment-related AEs Grade 4 (Safety and tolerability; [9]): 0 (0) N (%)
- Participants with any treatment-related AEs (Safety and tolerability; [10]): 6 (75.0) N (%)
- Treatment-related AE: Dry mouth (Safety and tolerability; [10]): 0 (0) N (%)
- Treatment-related AE: Epigastric discomfort (Safety and tolerability; [10]): 1 (12.5) N (%)
- Treatment-related AE: Flatulence (Safety and tolerability; [10]): 1 (12.5) N (%)
- Treatment-related AEs Grade 1 (Safety and tolerability; [10]): 6 (75.0) N (%)
- Treatment-related AEs Grade 2 (Safety and tolerability; [10]): 0 (0) N (%)
- Treatment-related AEs Grade 3 (Safety and tolerability; [10]): 0 (0) N (%)
- Treatment-related AEs Grade 4 (Safety and tolerability; [10]): 0 (0) N (%)
- Participants with any treatment-related AEs (Safety and tolerability; [11]): 4 (50.0) N (%)
- Treatment-related AE: Dry mouth (Safety and tolerability; [11]): 0 (0) N (%)
- Treatment-related AE: Epigastric discomfort (Safety and tolerability; [11]): 1 (12.5) N (%)
- Treatment-related AE: Flatulence (Safety and tolerability; [11]): 0 (0) N (%)
- Treatment-related AE: Headache (Safety and tolerability; [11]): 1 (12.5) N (%)
- Treatment-related AEs Grade 1 (Safety and tolerability; [11]): 4 (50.0) N (%)
- Treatment-related AEs Grade 2 (Safety and tolerability; [11]): 0 (0) N (%)
- Treatment-related AEs Grade 3 (Safety and tolerability; [11]): 1 (12.5) N (%)
- Treatment-related AEs Grade 4 (Safety and tolerability; [11]): 0 (0) N (%)
- bound to plasma proteins [4]: > 98%
- APRI, FIB-4 and enhanced liver fibrosis score ([5]; HIV-infected participants): decreases
- sCD14 levels ([5]; HIV-positive participants (Study 202)): decreased
- substrate of CYP2C8 (CYP2C8): substrate
- substrate of P-glycoprotein (P-glycoprotein): substrate
- time to reach steady-state plasma concentrations ([7]; healthy participants): 8 to 10 days
- plasma half-life ([7]; in humans): 30 to 40 h
- effect of administration with food on bioavailability ([7]; in vivo): increase
